Assay results gathered from unrelated publications.
Target: Mitogen-activated protein kinase kinase kinase kinase 4 (MAP4K4, Homo sapiens, UniProt O95819)

| Structure (SMILES) | test | setting | measurement | value |
| --- | --- | --- | --- | --- |
| CCCCN(CCCC)C(=O)CN1C[C@@H](c2cc(OC)c3c(c2)OCO3)[C@H](C(=O)O)[C@H]1CC(C)(C)CCC | cell-free assay, competition with immobilised ligand | 1 µM | remaining binding | 88.9% |
| COc1cc2c(N3CCN(C(=O)Nc4ccc(OC(C)C)cc4)CC3)ncnc2cc1OCCCN1CCCCC1 | cell-free assay | 0.5 µM | remaining signal | 96.6% |
| Nc1ncnc2occ(-c3ccc(NC(=O)Nc4cc(C(F)(F)F)ccc4F)cc3)c12 | cell-free assay, inhibitor | 20 µM | remaining signal | 0% |
| Oc1cccc(-c2nc(N3CCOCC3)c3oc4ncccc4c3n2)c1 | cell-free assay | 0.5 µM | remaining signal | 91.4% |
| CN1CC(Oc2cnc(C#N)cc2-c2ccn3nc(NC(=O)C4CC4)cc3c2)C1 | enzyme activity, inhibitor | 1 µM | inhibition | 13% |
| CO[C@@H](C)c1c(Nc2ccc([C@@H](N(C)C(=O)C3CCS(=O)(=O)CC3)C(F)(F)F)cc2)cnc2cc(Cl)nn12 | cell-free assay, competition with immobilised ligand | 1 µM | remaining binding | 100% |
| CCCS(=O)(=O)Nc1ccc(F)c(C(=O)c2c[nH]c3ncc(-c4ccc(Cl)cc4)cc23)c1F | enzyme activity, inhibitor | 1 µM | inhibition | < 10% |
| CSc1nc(C)c(-c2ccnc(Nc3ccc(N4CCOCC4)cc3)c2)[nH]1 | enzyme activity, inhibitor | 10 µM | inhibition | 77.9% |
| CN(C(=O)c1ccccc1)c1cc(N(C)c2ccc3c(c2)CCc2ccc(C(=O)NCCN4CCOCC4)cc2C3=O)ccc1F | cell-free assay, competition with immobilised ligand | 1 µM | remaining binding | 100% |
| O=C(Nc1cnn(-c2csc(C(=O)NC3COC3)c2)c1)Nc1ccccc1Cl | enzyme activity, inhibitor | 5 µM | remaining activity | 81.1% |
| Cc1c(NC(=O)c2cc(C(N)=O)nc3cc(F)ccc23)c(C(F)(F)F)nn1Cc1ccc(C(C)(C)C)cc1 | cell-free assay, competition with immobilised ligand | 1 µM | remaining binding | 76% |
| CS(=O)(=O)CCNCc1ccc(-c2ccc3ncnc(Nc4ccc(OCc5cccc(F)c5)c(Cl)c4)c3c2)o1 | cell-free assay | 0.5 µM | remaining signal | 111% |
| COc1cc2ncnc(Nc3ccc(Oc4ccccc4)cc3C)c2cc1OC | enzyme activity, inhibitor | 1 µM | inhibition | 6% |
| Oc1ccc(-c2nc(-c3ccncc3)c(-c3ccc(F)cc3)[nH]2)cc1 | cell-free assay | 0.5 µM | remaining signal | 86.5% |
| O=C(NC[C@@H]1[C@H]2CN(C(=O)OCc3cc(C(F)(F)F)cc(C(F)(F)F)c3)C[C@@H]12)c1ccc2[nH]nnc2c1 | cell-free assay, competition with immobilised ligand | 1 µM | remaining binding | 100% |
| Nc1nc(Nc2ccc(S(N)(=O)=O)cc2)nn1C(=O)c1c(F)cccc1F | cell-free assay | 0.5 µM | remaining signal | 83.8% |
| CC(C)(C)c1nc(-c2cccc(NS(=O)(=O)c3c(F)cccc3F)c2F)c(-c2ccnc(N)n2)s1 | enzyme activity, inhibitor, radiometric | 1 µM | remaining activity | 95% |
